KCNK3 block: human KCNK3 channel inhibitors, primary screen, CHO cells, FluxOR thallium flux, B-score | FluxOR fluorescence; stronger effect = lower value | B-score at 10 µM | hit rate 0.84% among 340,000 | AID 602410, 2012;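 active means B-score under library mean minus 4 SD, starting fluorescence ratio at most library mean plus 5 SD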;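 further: more negative B-score means stronger inhibition of thallium flux through KCNK3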
Target sequence (O14649 whole entry, looked up): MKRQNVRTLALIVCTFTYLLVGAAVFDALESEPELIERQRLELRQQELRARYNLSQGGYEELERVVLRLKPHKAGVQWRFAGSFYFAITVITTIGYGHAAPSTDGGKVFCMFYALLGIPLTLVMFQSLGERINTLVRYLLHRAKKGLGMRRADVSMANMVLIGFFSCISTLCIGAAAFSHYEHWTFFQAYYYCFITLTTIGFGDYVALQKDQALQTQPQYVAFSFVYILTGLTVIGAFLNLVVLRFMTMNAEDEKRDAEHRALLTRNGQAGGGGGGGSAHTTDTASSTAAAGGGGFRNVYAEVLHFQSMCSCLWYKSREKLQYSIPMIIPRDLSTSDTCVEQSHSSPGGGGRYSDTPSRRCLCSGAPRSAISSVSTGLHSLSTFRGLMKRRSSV
KCNQ1 block: inhibitors of human KCNQ1 channel, primary screen, cell-based, thallium flux, high-throughput; Potassium voltage-gated channel subfamily KQT member 1 (Homo sapiens), P51787; CHO-K1 KCNQ1, FluxOR thallium flux fluorescence; stronger effect = higher value; B-score at 10 µM; hit rate 1.3% among 310,000; AID 2642, 2010;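 active means compounds whose thallium flux B-score, printed positive for inhibition, exceeds three library SD while starting fluorescence stays within three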;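 further: channel opened by potassium depolarization with thallium stimulus after 20 min compound exposure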
KCNK9 block: KCNK9 potassium channel inhibitors, primary screen, HEK293 cells, thallium flux | Potassium channel subfamily K member 9 (Homo sapiens), Q9NPC2 | FluxOR thallium flux fluorescence; stronger effect = lower value | B-score at 10 µM | hit rate 1.2% among 310,000;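 active means ratio B-score over 3 SD below the library mean, with starting fluorescence within 5 SD of its mean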;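 further: negative B-score means less thallium flux so channel inhibition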
Target sequence (Q9NPC2 whole entry, looked up): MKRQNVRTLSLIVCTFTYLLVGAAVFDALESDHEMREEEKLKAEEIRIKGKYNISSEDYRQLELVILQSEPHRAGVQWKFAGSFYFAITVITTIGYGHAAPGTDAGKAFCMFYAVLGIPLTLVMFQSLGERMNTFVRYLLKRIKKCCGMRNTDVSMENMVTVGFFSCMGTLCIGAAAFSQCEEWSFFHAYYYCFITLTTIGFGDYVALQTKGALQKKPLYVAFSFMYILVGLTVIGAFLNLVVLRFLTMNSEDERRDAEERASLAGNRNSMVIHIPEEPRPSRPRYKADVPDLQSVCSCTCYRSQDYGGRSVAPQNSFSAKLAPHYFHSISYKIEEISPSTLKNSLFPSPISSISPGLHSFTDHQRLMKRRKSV
KCNQ1 pot: potentiators or activators of KCNQ1 channel, primary screen, cell-based, thallium flux, high-throughput. Potassium voltage-gated channel subfamily KQT member 1 (Homo sapiens), P51787. CHO-K1 KCNQ1, thallium flux FluxOR fluorescence; stronger effect = higher value. B-score at 10 µM. hit rate 0.35% among 310,000;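 active means fluorescence ratio B-score, a plate-corrected score, at least three library SD, with initial intensity B-score within 5 SD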
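Test system: CHO-K1 cells stably expressing KCNQ1 / Medium: assay buffer / Also added: depolarizing K+/Tl+ stimulus, K2SO4 and Tl2SO4 each 12.5 mM in 5x stock / Incubation: 90 min dye loading and 20 min compound exposure, both at room temperature / Signal: thallium influx via FluxOR fluorescence, kinetic imaging / Evaluation: B score of baseline-normalized fluorescence ratio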
KCC2 mod: KCC2 cotransporter modulators, thallium flux, primary screen, cell-based, HEK293 KCC2, FluoZin-2 fluorescence, MLSMR; KCC2 cells, thallium flux FluoZin-2 fluorescence; B-score of Tl+ flux slope (higher = more flux/activation; lower = inhibition) at 10 µM; hit rate 2.2% among 190,000;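 active means thallium flux slope and its plate-corrected score both differing from the plate sample mean at a set confidence after two filtering rounds, in either direction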;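 further: slope of fluorescence scaled to starting intensity during 10 to 20 s after thallium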
hERG protect: hERG rescue from dofetilide block, primary screen, cell-based, CHO-hERG, FluxOR thallium flux, dofetilide IC70 | Voltage-gated inwardly rectifying potassium channel KCNH2 (Homo sapiens), Q12809 | dofetilide IC70 present | activation (rescue from dofetilide block), less the hit threshold, % at 10 µM | hit rate 0.51% among 310,000 | AID 1511, 2009;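 active means activation above the mean of controls blocked by dofetilide plus 5 SD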;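 further: thallium influx through hERG after potassium depolarization seen as dye fluorescence rise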
KCC2 sec1: KCC2 modulators in sodium-free buffer, confirmation, cell-based, HEK293 KCC2, thallium flux, secondary assay; FluoZin2 fluorescence; stronger effect = higher value; shares compounds with KCC2 mod; normalised thallium flux (F/F0 slope) at 10 µM; hit rate 15% among 3,700;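 active means thallium flux slope above the same plate's solvent-only control mean plus 3 SD; inconclusive means the two replicate wells disagree; inactive means no significant difference from solvent-only control wells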
KCC2 bumet counter: thallium flux persisting under bumetanide in KCC2 cells, confirmation, counter-screen for KCC2 modulator project, cell-based, HEK293 KCC2, FluoZin2, secondary assay 3. shares compounds with KCC2 mod. hit rate 49% among 3,700. HEK293-KCC2 + bumetanide/ouabain; stronger effect = higher value. AID 1714, 2009. normalized thallium flux at 10 µM;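 active means thallium entry rate above the same plate's blocked-transporter control wells by more than 3 SD; inconclusive means the two repeat wells disagree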;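 further: raw slope of fluorescence over initial fluorescence between 10 and 20 s after thallium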
KCC2 sec2: KCC2 modulators without ouabain present, confirmation, cell-based, HEK293 KCC2, thallium flux, FluoZin2, secondary assay 2. shares compounds with KCC2 mod. thallium flux FluoZin2 fluorescence; actives lie on both sides; F/F0 rise rate, 10–20 s post-thallium. normalized thallium flux at 10 µM. hit rate 23% among 3,700;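 active means thallium flux slope more than 3 SD above or below the plate's solvent-only control mean, mostly below; inconclusive means the two repeat wells disagreed; inactive means no significant shift from solvent-only controls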
HEK counter1: thallium flux modulation in parental HEK cells, confirmation, counter-screen for KCC2 modulator project, cell-based, counterscreen 1; shares compounds with KCC2 mod; HEK293 parental cells, thallium flux FluoZin2, ouabain; baseline-ratio fluorescence slope, 10–20 s after thallium; thallium flux rate (normalised fluorescence) at 10 µM; hit rate 46% among 3,700;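 active means thallium flux rate significantly above the same plate's solvent-only control wells, beyond their mean plus 3 SD; inconclusive means the two replicate wells gave conflicting results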
KCC2 ouabain: KCC2 inhibitors and activators, ouabain retest, confirmation, HEK-KCC2 cells. shares compounds with KCC2 mod. HEK293-KCC2, thallium flux FluoZin2 fluorescence; bidirectional: low = inhibitor, high = activator. raw Tl+ flux slope (below DMSO = inhibition, above = activation) at 10 µM. hit rate 48% among 3,700. AID 1717, 2009;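 active means thallium flux slope beyond 3 SD from same-plate DMSO control mean in most replicates, usually higher, sometimes lower; inconclusive means repeat tests gave conflicting results; inactive means no significant difference from controls in most replicates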;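 further: slope of initial-normalized fluorescence between seconds 10 and 20 after thallium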
HEK293 Tl flux2: native HEK Tl+ uptake effects, second counter-screen – HEK cells, counterscreen 2, counter-screen for KCC2 modulator project, confirmation | thallium flux slope at 10 µM | hit rate 33% among 3,700 | HEK293 parental, thallium flux FluoZin-2 fluorescence slope | shares compounds with KCC2 mod | AID 1718, 2009;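 active means thallium flux slope above the same plate's solvent-control mean plus 3 SD in both duplicate wells; inconclusive means duplicate wells that disagreed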;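 further: run without ouabain in cells lacking the KCC2 cotransporter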
Numbers stand for hits; - = inactive; ? = inconclusive; . = no result given. An excerpt weighted towards active compounds, which were near 4.1% of everything screened.

SMILES	KCNK3 block	KCNQ1 block	KCNK9 block	KCNQ1 pot	KCC2 mod	hERG protect	KCC2 sec1	KCC2 bumet counter	KCC2 sec2	HEK counter1	KCC2 ouabain	HEK293 Tl flux2
COc1ccccc1OCC(=O)Nc1ccc(Cl)cc1C(=O)c1ccccc1	-	-	-	-	.	-	.	.	.	.	.	.
O=C(COc1ccc(Cl)cc1Cl)N1CCN(C/C=C/c2ccccc2)CC1	-	-	-	-	-6.8	-	-	-	-	-	-	-
CCOc1ccccc1OCC(=O)Nc1ccc(Cl)cc1C(=O)c1ccccc1	-	6	-	-	-	-	.	.	.	.	.	.
O=C(CCNC(=O)N1C[C@H]2C[C@@H](C1)c1cccc(=O)n1C2)Nc1ccc(F)cc1	-	-	-	-	.	-	.	.	.	.	.	.
Cc1nc2cc([N+](=O)[O-])ccc2c(=O)n1-c1cccc(Br)c1	-	-	-	-	.	-	.	.	.	.	.	.
CCOc1cc2c(cc1OCC)-n1cccc1C(c1ccc(C(C)C)cc1)NC2 (stereo unspecified)	-	-	-	-	.	-	.	.	.	.	.	.
CNc1ccc2oc(C[C@H]3O[C@@]4(CC[C@H]3C)O[C@H]([C@H](C)C(=O)c3ccc[nH]3)[C@H](C)C[C@H]4C)nc2c1C(=O)O	-	-	-	38	7.4	-	-	0.0092	-	?	?	-
COc1ccc(-n2c(=O)[nH]c3ccccc3c2=O)c(OC)c1	-	-	-	-	-	-	.	.	.	.	.	.
O=C(/C=C/c1c[nH]c2ccccc12)c1c(O)n(CCc2ccccc2)c(=O)[nH]c1=O	-	-	-	-	-	-	.	.	.	.	.	.
O=c1[nH]c(=O)n(Cc2ccc(F)cc2)c(O)c1C=NCc1cccnc1	-	-	-	-	4.4	-	-	-	-	-	-	-
CN1C(=O)C2C[C@@]3(Br)c4ccccc4N(OOSc4ccccc4)[C@H]3N2C(=O)[C@@H]1Cc1ccccc1 (stereo partly specified)	-	-	-	-	.	-	.	.	.	.	.	.
COc1ccc(-n2c(=O)[nH]c3ccccc3c2=O)cc1	-	-	-	-	-	-	-	-	-	-	-	-
CC(C)c1oc(=O)cc2c1[C@@H](O)[C@H]1OC(=O)[C@@]3(C)C[C@@H](O)[C@@H](O)[C@@]2(C)C13 (stereo partly specified)	-	-	-	-	5.5	-	-	-	-	?	-	-
C=C(C)C(Cc1c(OC)ccc(C(=O)/C=C/c2ccc(O)cc2)c1O)OO (stereo unspecified)	-	.	.	.	.	.	.	.	.	.	.	.
NNC(=O)c1ccc(Cl)cc1	-	-	-	-	4.3	-	-	-	-	-	-	-
COC(=O)C1=C(c2ccc(OC)c(OC)c2)C[C@@H]2CC[C@H]1N2C(=O)NCc1cc(C)oc1C(F)(F)F	-	.	.	.	.	.	.	.	.	.	.	.
COC(=O)C1=C(c2ccc(F)cc2F)C[C@@H]2CC[C@H]1N2C(=O)NCCOc1ccccc1Cl	-	.	.	.	.	.	.	.	.	.	.	.
S=C1Nc2ccccc2Sc2ccccc21	-	-	-	-	48	-	0.019	0.075	-	0.054	0.053	0.013
CCN(CC)CCCN=Cc1c(O)n(CCc2ccc(OC)c(OC)c2)c(=O)[nH]c1=O	-	-	-	-	-6.2	-	-	-	-	?	-	?
O=P1(Oc2ccccc2)OCCCS1 (stereo unspecified)	-	-	-	-	-	-	.	.	.	.	.	.
O=c1[nH]c(=S)n(Cc2ccco2)c(O)c1C=NCc1cccs1	-	-	-	-	-3.2	-	-	-	?	-	0.02	-
Cc1nc2cc(C(F)(F)F)ccc2n1C1CCN(Cc2nnnn2Cc2ccc3c(c2)OCO3)CC1	-	-	-	-	-4.7	-	-	-	?	-	?	-
CCOP(=O)(OCC)C(NC(=O)c1ccc(Cl)cc1)=C(Cl)Cl	-	-	-	-	.	-	.	.	.	.	.	.
COC(=O)c1c2[n+](cc3cc(OC)c(OC)cc13)CCc1cc(OC)c(OC)cc1-2	-	-	-	-	.	-	.	.	.	.	.	.
Cc1nc2cc(C(F)(F)F)ccc2n1C1CCN(Cc2nnnn2Cc2cccs2)CC1	-	-	-	-	-	-	.	.	.	.	.	.
SMILES	KCNK3 block	KCNQ1 block	KCNK9 block	KCNQ1 pot	KCC2 mod	hERG protect	KCC2 sec1	KCC2 bumet counter	KCC2 sec2	HEK counter1	KCC2 ouabain	HEK293 Tl flux2
CNc1cc(Cl)c2nonc2c1[N+](=O)[O-]	-	10	-	-	-4.6	-	-	0.007	?	-	-	-
CCN(CC)c1ccc(N=Cc2c(O)n(CCc3ccc(OC)c(OC)c3)c(=O)[nH]c2=O)cc1	-	-	-	-	-	-	.	.	.	.	.	.
Cc1cc([N+](=O)[O-])c(Cl)cc1NC(=O)C(C)C	-	-	-	-	-	-	.	.	.	.	.	.
COc1cc(C(=S)N2CCOCC2)cc(OC)c1OC(=O)Cc1ccccc1	-	-	-	-	-5.4	-	?	0.006	0.021	-	-	-
CC(C)C[C@H](NC(=O)[C@@H]1CCCN1C(=O)[C@@H](N)Cc1ccc(O)cc1)C(=O)NCC(N)=O	-	-	-	-	-3.1	-	?	0.0057	-	?	-	-
CC(C)CC(NC(=O)C1CCCCC1)C(=O)N1CCC2(CC1)OCCO2 (stereo unspecified)	-	-	-	-	.	-	.	.	.	.	.	.

Compound activity: PubChem BioAssay, several laboratories
